Test results taken from ChEMBL document CHEMBL1129955, “Structure-activity relationships of alkyl- and alkoxy-substituted 1,4-dihydroquinoxaline-2,3-diones: potent and systemically active antagonists for the glycine site of the NMDA receptor” (J Med Chem, 1997).

Tests used:
[1] = target: Glutamate receptor ionotropic, NMDA 1 (Rattus norvegicus, UniProt P35439); assay: Potency for the N-methyl-D-aspartate glutamate receptor 1 glycine site by displacement of [3H]5,7-dichlorokynurenic acid (DCKA) binding in rat brain cortical membranes.; format: cell membranes, Membrane
[2] = Selectivity index for the inhibition of NMDA receptors was estimated by dividing Kb AMPA by Kb NMDA
[3] = target: T1, Glutamate receptor ionotropic, AMPA (Rattus norvegicus) (UniProt P19491+P19492+P19493+P19490); assay: Dissociation constant(Kb) for Ionotropic glutamate receptor AMPA was determined from inhibition of currents activated by 10(uM) AMPA in Xenopus oocytes expressing rat cerebral cortex poly(A)+ RNA; format: functional, cell-based; details: Oocyte
[4] = target: T1, Glutamate receptor ionotropic, AMPA (Rattus norvegicus); assay: Dissociation constant(Kb) for Ionotropic glutamate receptor AMPA as inhibition of currents activated by 10 uM AMPA in Xenopus oocytes expressing rat cerebral cortex poly(A)+ RNA; format: functional, cell-based; details: Oocyte
Mus musculus = species on record: Mus musculus; assay: Anticonvulsant activity was measured by mouse maximal electroshock (MES) assay.; format: functional
Summary of the method: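 Mice; compounds dissolved in 0.05 M Tris, given iv; tested at peak activity 2 min after injection (one compound with slower onset tested at 15 min). Maximal electroshock seizure protection scored; ED50 by Litchfield and Wilcoxon analysis.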

[5] = Partition coefficient (logP); format: physicochemical; details: octanol/water

SMILES	IC50 [1] [nM]	other results
COc1cc2[nH]c(=O)c(=O)[nH]c2cc1OC	17000	
O=[N+]([O-])c1c2c(cc3nc(O)c(O)nc13)CCC2		Selectivity index [2]: 20; Kb [3]: 17000 nM
COc1c(F)cc2[nH]c(=O)c(=O)[nH]c2c1[N+](=O)[O-]	1900	
O=c1[nH]c2cc3ccccc3cc2[nH]c1=O	16000	
Nc1c(F)cc2nc(O)c(O)nc2c1[N+](=O)[O-]	11000	
CCc1c(Cl)cc2nc(O)c(O)nc2c1[N+](=O)[O-]	130	
O=c1[nH]c2cc3c(c([N+](=O)[O-])c2[nH]c1=O)CCC3	3100	
Oc1nc2cc3c(cc2nc1O)OCO3	> 100000	
CCc1cc2nc(O)c(O)nc2c([N+](=O)[O-])c1Cl	29	ED50 (Mus musculus): 4.5 mg/kg; logP [5]: 0.92
Oc1cc2nc(O)c(O)nc2cc1O	> 100000	
CCc1cc2[nH]c(=O)c(=O)[nH]c2cc1Cl	1400	
CCc1cc2nc(O)c(O)nc2c([N+](=O)[O-])c1Br	82	ED50 (Mus musculus): 11 mg/kg; logP [5]: 1.04
Cc1c(Cl)cc2nc(O)c(O)nc2c1[N+](=O)[O-]		Kb [4]: 3500 nM; Selectivity index [2]: 440; ED50 (Mus musculus): 1.2 mg/kg
O=c1[nH]c2cc(Cl)c(Cl)c([N+](=O)[O-])c2[nH]c1=O [LICOSTINEL]	5.9	ED50 (Mus musculus): 4 mg/kg; logP [5]: 0.21
Cc1c(F)cc2nc(O)c(O)nc2c1[N+](=O)[O-]	95	ED50 (Mus musculus): 1.8 mg/kg; logP [5]: 0.08
Cc1c(Br)cc2nc(O)c(O)nc2c1[N+](=O)[O-]	8.7	ED50 (Mus musculus): 2 mg/kg; logP [5]: 0.61
COc1c(Cl)cc2[nH]c(=O)c(=O)[nH]c2c1[N+](=O)[O-]	150	
N#Cc1cc([N+](=O)[O-])c2[nH]c(=O)c(=O)[nH]c2c1	2800	
CCOc1c(F)cc2nc(O)c(O)nc2c1[N+](=O)[O-]	3600	
Cc1cc2nc(O)c(O)nc2cc1Cl	780	
O=[N+]([O-])c1c(OCCCc2ccccc2)c(F)cc2nc(O)c(O)nc12	4000	
Cc1c(C#N)cc2nc(O)c(O)nc2c1[N+](=O)[O-]		Selectivity index [2]: 20; Kb [3]: 590 nM
COc1cc2[nH]c(=O)c(=O)[nH]c2c(OC(C)=O)c1OC	53000	

Now from value to compound, other results behind:

IC50 [1] [nM]	SMILES	other results
150	Cc1c(Cl)cc2nc(O)c(O)nc2c1N	
29	Cc1cc2nc(O)c(O)nc2c([N+](=O)[O-])c1C	Kb [4]: 3100 nM; Selectivity index [2]: 79; ED50 (Mus musculus): 2.6 mg/kg; logP [5]: 0.58
64	COc1c(Br)cc2[nH]c(=O)c(=O)[nH]c2c1[N+](=O)[O-]	
45	Cc1cc2nc(O)c(O)nc2c([N+](=O)[O-])c1Cl	ED50 (Mus musculus): 1.9 mg/kg; logP [5]: 0.44
20	O=[N+]([O-])c1c(Br)c(Br)cc2nc(O)c(O)nc12	ED50 (Mus musculus): 7.3 mg/kg; logP [5]: 0.74
1800	CCc1cc2[nH]c(=O)c(=O)[nH]c2cc1CC	
160	CCc1cc2[nH]c(=O)c(=O)[nH]c2c([N+](=O)[O-])c1CC	
4.7	Cc1c(Cl)cc2[nH]c(=O)c(=O)[nH]c2c1[N+](=O)[O-]	logP [5]: 0.49
73	Cc1c(C#N)cc2[nH]c(=O)c(=O)[nH]c2c1[N+](=O)[O-]	
4300	CCCCOc1c(F)cc2nc(O)c(O)nc2c1[N+](=O)[O-]	
17000	COc1cc2[nH]c(=O)c(=O)[nH]c2c(O)c1OC	
640	CCSc1c(Cl)cc2nc(O)c(O)nc2c1[N+](=O)[O-]	
15000	Oc1nc2cc3c(cc2nc1O)CCC3	
9300	Cc1cc([N+](=O)[O-])c2[nH]c(=O)c(=O)[nH]c2c1	
1000	COc1cc2nc(O)c(O)nc2cc1Br	
3300	Cc1cc2[nH]c(=O)c(=O)[nH]c2cc1C	
